ChEMBL document CHEMBL3227917, “Structure-activity relationships of dimeric Catharanthus alkaloids. 2. Experimental antitumor activities of N-substituted deacetylvinblastine amide (vindesine) sulfates” (J Med Chem, 1979)

Key:
[1] = tested on: Mus musculus; assay: Toxicity in C57BL/6 mouse allografted with mouse B16 cells assessed as animal death at 0.60 mg/kg, ip administered on days 1,5 and 9; type: organism-based; set-up: dose 0.6 mg/kg, route intraperitoneal; conditions: in vivo, 0.6 mg/kg
Procedure, shortened: (§1)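 B16 melanoma cells (10⁶ inoculum) implanted ip in C57BL/6 mice; groups of 10. Sulfate salts unless noted, given ip on days 1, 5 and 9. Single test. Survival prolongation is expressed as percent versus controls, with survivors counted on day 60. Toxic means deaths of ≥5 of 10 animals before the first control death.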

[2] = tested on: Mus musculus; assay: Toxicity in C57BL/6 mouse allografted with mouse B16 cells assessed as animal death at 1.20 mg/kg, ip administered on days 1,5 and 9; type: organism-based; set-up: dose 1.2 mg/kg, route intraperitoneal; conditions: in vivo, 1.2 mg/kg; procedure, shortened: as §1
[3] = Antitumor activity against mouse Gardner lymphosarcoma allografted in C3H mouse assessed as tumor growth inhibition at 0.10 mg/kg, ip administered daily for 8 to 10 days; type: functional; conditions: route intraperitoneal, read-out: TGI
Procedure, shortened: (§2)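 Gardner lymphosarcoma in C3H mice; sulfate salts unless noted, given ip daily for 8–10 days, treatment starting 8 days after tumor implantation. Tumor growth inhibition scored as –, 0–25%; +, 26–50%; ++, 51–75%; +++, 76–100%; T, lethal to ≥5 of 10 animals per group. Average of one or more tests.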

[4] = Antitumor activity against mouse Gardner lymphosarcoma allografted in C3H mouse assessed as tumor growth inhibition at 0.20 mg/kg, ip administered daily for 8 to 10 days; type: functional; conditions: route intraperitoneal, read-out: TGI; procedure, shortened: as §2
[5] = tested on: Mus musculus; assay: Toxicity in C57BL/6 mouse allografted with mouse B16 cells assessed as animal death at 0.90 mg/kg, ip administered on days 1,5 and 9; type: organism-based; set-up: dose 0.9 mg/kg, route intraperitoneal; conditions: in vivo, 0.9 mg/kg; procedure, shortened: as §1
[6] = Antitumor activity against mouse P1534 cells allografted in DBA2 mouse assessed as tumor growth inhibition at 0.10 mg/kg, ip administered daily for 8 to 10 days; type: functional; conditions: route intraperitoneal, read-out: TGI
Procedure, shortened: (§3)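 P1534(J) leukemia implanted sc in DBA2 mice; sulfate salts dosed ip daily for 8–10 days. Growth inhibition scored –, 0–25%; +, 26–50%; ++, 51–75%; +++, 76–100%; T, lethal to ≥5 of 10 animals per group. Average of one or more tests.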

[7] = Toxicity in iv dosed mouse assessed as lethality; type: organism-based; conditions: in vivo
[8] = Antitumor activity against mouse Ridgway osteogenic sarcoma allografted in AKR mouse assessed as tumor growth inhibition at 0.10 mg/kg, ip administered daily for 8 to 10 days compound treatment commenced 8 days after tumor implantation; type: functional; conditions: route intraperitoneal, read-out: TGI
[9] = Antitumor activity against mouse Gardner lymphosarcoma allografted in C3H mouse assessed as tumor growth inhibition at 0.40 mg/kg, ip administered daily for 8 to 10 days; type: functional; conditions: route intraperitoneal, read-out: TGI; procedure, shortened: as §2
[10] = tested on: B16; assay: Antitumor activity against mouse B16 cells allografted in C57BL/6 mouse assessed as prolongation of host survival at 0.60 mg/kg, ip administered on days 1,5 and 9; type: functional; conditions: route intraperitoneal; procedure, shortened: as §1
[11] = Antitumor activity against mouse Gardner lymphosarcoma allografted in C3H mouse assessed as tumor growth inhibition at 0.05 mg/kg, ip administered daily for 8 to 10 days; type: functional; conditions: route intraperitoneal, read-out: TGI; procedure, shortened: as §2
[12] = tested on: CHO; assay: Mitotic arrest in CHO cells assessed as increase in cell accumulation at 0.002 ug/ml; type: functional, Cricetulus griseus
Procedure, shortened: (§4)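 Chinese hamster ovary cells in tissue culture, scored for mitotic arrest as increase in cells in mitotic arrest over control: +++, 40–50%; ++, 15–40%; +, 10–15%; ±, 7–10%; –, 3–7%. Cytotoxicity noted separately.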

[13] = tested on: B16; assay: Antitumor activity against mouse B16 cells allografted in C57BL/6 mouse assessed as prolongation of host survival at 1.20 mg/kg, ip administered on days 1,5 and 9; type: functional; conditions: route intraperitoneal; procedure, shortened: as §1
[14] = tested on: CHO; assay: Mitotic arrest in CHO cells assessed as increase in cell accumulation at 0.2 ug/ml; type: functional, Cricetulus griseus; procedure, shortened: as §4
[15] = Antitumor activity against mouse Ridgway osteogenic sarcoma allografted in AKR mouse assessed as tumor growth inhibition at 0.05 mg/kg, ip administered daily for 8 to 10 days compound treatment commenced 8 days after tumor implantation; type: functional; conditions: route intraperitoneal, read-out: TGI
[16] = tested on: CHO; assay: Mitotic arrest in CHO cells assessed as increase in cell accumulation at 0.02 ug/ml; type: functional, Cricetulus griseus; procedure, shortened: as §4
[17] = Antitumor activity against mouse Ridgway osteogenic sarcoma allografted in AKR mouse assessed as tumor growth inhibition at 0.40 mg/kg, ip administered daily for 8 to 10 days compound treatment commenced 8 days after tumor implantation; type: functional; conditions: route intraperitoneal, read-out: TGI
[18] = tested on: B16; assay: Antitumor activity against mouse B16 cells allografted in C57BL/6 mouse assessed as prolongation of host survival at 0.90 mg/kg, ip administered on days 1,5 and 9; type: functional; conditions: route intraperitoneal; procedure, shortened: as §1
[19] = Antitumor activity against mouse Ridgway osteogenic sarcoma allografted in AKR mouse assessed as tumor growth inhibition at 0.20 mg/kg, ip administered daily for 8 to 10 days compound treatment commenced 8 days after tumor implantation; type: functional; conditions: route intraperitoneal, read-out: TGI
[20] = Dissociation constant, pKa of the compound; type: physicochemical
Procedure, shortened: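 Electrometric titration in 66% aqueous DMF.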

[21] = tested on: Mus musculus; assay: Toxicity in AKR mouse allografted with mouse Ridgway osteogenic sarcoma assessed as lethality at 0.20 mg/kg, ip administered daily for 8 to 10 days compound treatment commenced 8 days after tumor implantation; type: organism-based; set-up: dose 0.2 mg/kg, route intraperitoneal; conditions: in vivo, 0.2 mg/kg
Procedure, shortened: (§5)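 Tumor-bearing mice given sulfate salts ip daily for 8–10 days; values are the average of one or more tests. Toxic means lethal to ≥5 of 10 animals per group.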

[22] = tested on: Mus musculus; assay: Toxicity in C3H mouse allografted with mouse Gardner lymphosarcoma assessed as lethality at 0.40 mg/kg, ip administered daily for 8 to 10 days; type: organism-based; set-up: dose 0.4 mg/kg, route intraperitoneal; conditions: in vivo, 0.4 mg/kg; procedure, shortened: as §5
[23] = tested on: Mus musculus; assay: Toxicity in C3H mouse allografted with mouse Gardner lymphosarcoma assessed as lethality at 0.20 mg/kg, ip administered daily for 8 to 10 days; type: organism-based; set-up: dose 0.2 mg/kg, route intraperitoneal; conditions: in vivo, 0.2 mg/kg; procedure, shortened: as §5
[24] = tested on: Mus musculus; assay: Toxicity in AKR mouse allografted with mouse Ridgway osteogenic sarcoma assessed as lethality at 0.40 mg/kg, ip administered daily for 8 to 10 days compound treatment commenced 8 days after tumor implantation; type: organism-based; set-up: dose 0.4 mg/kg, route intraperitoneal; conditions: in vivo, 0.4 mg/kg; procedure, shortened: as §5
[25] = Antitumor activity against mouse P1534 cells allografted in DBA2 mouse assessed as tumor growth inhibition at 0.20 mg/kg, ip administered daily for 8 to 10 days; type: functional; conditions: route intraperitoneal, read-out: TGI; procedure, shortened: as §3
[26] = Antitumor activity against mouse P1534 cells allografted in DBA2 mouse assessed as tumor growth inhibition at 0.40 mg/kg, ip administered daily for 8 to 10 days; type: functional; conditions: route intraperitoneal, read-out: TGI; procedure, shortened: as §3
[27] = Antitumor activity against mouse Gardner lymphosarcoma allografted in C3H mouse assessed as tumor growth inhibition at 0.125 mg/kg, ip administered daily for 8 to 10 days; type: functional; conditions: route intraperitoneal, read-out: TGI; procedure, shortened: as §2
[28] = Antitumor activity against mouse Gardner lymphosarcoma allografted in C3H mouse assessed as tumor growth inhibition at 0.25 mg/kg, ip administered daily for 8 to 10 days; type: functional; conditions: route intraperitoneal, read-out: TGI; procedure, shortened: as §2
[29] = Antitumor activity against mouse Gardner lymphosarcoma allografted in C3H mouse assessed as tumor growth inhibition at 0.5 mg/kg, ip administered daily for 8 to 10 days; type: functional; conditions: route intraperitoneal, read-out: TGI; procedure, shortened: as §2
[30] = Antitumor activity against mouse Ridgway osteogenic sarcoma allografted in AKR mouse assessed as tumor growth inhibition at 0.30 mg/kg, ip administered daily for 8 to 10 days compound treatment commenced 8 days after tumor implantation; type: functional; conditions: route intraperitoneal, read-out: TGI

Row | Structure (SMILES) | inhibition in vivo at 0.1 mg/kg [3] [%] | inhibition in vivo at 0.2 mg/kg [4] [%] | inhibition in vivo at 0.1 mg/kg [8] [%] | inhibition in vivo at 0.4 mg/kg [9] [%] | inhibition in vivo at 0.05 mg/kg [15] [%] | inhibition in vivo at 0.4 mg/kg [17] [%] | inhibition in vivo at 0.2 mg/kg [19] [%] | further results
1 | CC[C@]1(O)C[C@H]2CN(CCc3c([nH]c4ccccc34)[C@@](C(=O)OC)(c3cc4c(cc3OC)N(C)[C@H]3[C@@](O)(C(=O)NCCOC)[C@H](O)[C@]5(CC)C=CCN6CC[C@]43[C@@H]65)C2)C1.O=S(=O)(O)O | 0 | 0 |  |  |  |  |  | Activity [1]: Toxic; Activity [2]: Toxic; Activity [5]: Toxic
2 | CC[C@]1(O)C[C@H]2CN(CCc3c([nH]c4ccccc34)[C@@](C(=O)OC)(c3cc4c(cc3OC)N(C)[C@H]3[C@@](O)(C(=O)NCCO)[C@H](O)[C@]5(CC)C=CCN6CC[C@]43[C@@H]65)C2)C1.O=S(=O)(O)O | 76 | 76 | 76 | 76 | 51 | 76 | 76 | inhibition in vivo at 0.1 mg/kg [6]: 51%; LD50 [7]: 4.4 mg/kg; survival at 0.6 mg/kg [10]: 51%; inhibition in vivo at 0.05 mg/kg [11]: 76%; Activity [12]: 3%; survival at 1.2 mg/kg [13]: 93%; Activity [14]: 15%; Activity [16]: 15%; survival at 0.9 mg/kg [18]: 97%
3 | CC[C@]1(O)C[C@H]2CN(CCc3c([nH]c4ccccc34)[C@@](C(=O)OC)(c3cc4c(cc3OC)N(C)[C@H]3[C@@](O)(C(=O)NCCN(C)C)[C@H](O)[C@]5(CC)C=CCN6CC[C@]43[C@@H]65)C2)C1 |  | 0 |  | 0 |  | 51 | 0 | pKa [20]: 8.5
4 | CC[C@]1(O)C[C@H]2CN(CCc3c([nH]c4ccccc34)[C@@](C(=O)OC)(c3cc4c(cc3OC)N(C)[C@H]3[C@@](O)(C(=O)NC(C)C)[C@H](O)[C@]5(CC)C=CCN6CC[C@]43[C@@H]65)C2)C1.O=S(=O)(O)O | 0 |  | 76 |  | 0 |  |  | Activity [21]: Toxic; Activity [22]: Toxic; Activity [23]: Toxic; Activity [24]: Toxic
5 | CC[C@]1(O)C[C@H]2CN(CCc3c([nH]c4ccccc34)[C@@](C(=O)OC)(c3cc4c(cc3OC)N(C)[C@H]3[C@@](O)(C(=O)NCCCO)[C@H](O)[C@]5(CC)C=CCN6CC[C@]43[C@@H]65)C2)C1 |  | 51 | 76 | 76 | 26 | 76 | 76 | inhibition in vivo at 0.2 mg/kg [25]: 76%; inhibition in vivo at 0.4 mg/kg [26]: 76%
6 | CC[C@]1(O)C[C@H]2CN(CCc3c([nH]c4ccccc34)[C@@](C(=O)OC)(c3cc4c(cc3OC)N(C)[C@H]3[C@@](O)(C(=O)NCCNC(C)=O)[C@H](O)[C@]5(CC)C=CCN6CC[C@]43[C@@H]65)C2)C1 | 76 | 76 |  | 76 |  |  |  | inhibition in vivo at 0.125 mg/kg [27]: 51%; inhibition in vivo at 0.25 mg/kg [28]: 76%; inhibition in vivo at 0.5 mg/kg [29]: 76%
7 | CC[C@]1(O)C[C@H]2CN(CCc3c([nH]c4ccccc34)[C@@](C(=O)OC)(c3cc4c(cc3OC)N(C)[C@H]3[C@@](O)(C(=O)NCCN)[C@H](O)[C@]5(CC)C=CCN6CC[C@]43[C@@H]65)C2)C1 |  | 0 | 0 | 0 |  |  |  | inhibition in vivo at 0.3 mg/kg [30]: 0%; pKa [20]: 9.48
8 | CC[C@]1(O)C[C@H]2CN(CCc3c([nH]c4ccccc34)[C@@](C(=O)OC)(c3cc4c(cc3OC)N(C)[C@H]3[C@@](O)(C(=O)NCCNC(C)=O)[C@H](OC(C)=O)[C@]5(CC)C=CCN6CC[C@]43[C@@H]65)C2)C1 |  |  |  |  |  |  |  | inhibition in vivo at 0.125 mg/kg [27]: 0%; inhibition in vivo at 0.25 mg/kg [28]: 51%; inhibition in vivo at 0.5 mg/kg [29]: 76%
